# pIC50: −log10 of the molar value.
# Columns and labels:
# [1] = Aqueous stability; type: physicochemical; conditions: for Stability (amount of aqua complex in the solution), 1H NMR: D2O, after 18 or 24 h incubation (NMR: 18 h)
# Outline: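 Test compound (1−2 mg/mL) dissolved in D2O; 1H NMR spectra recorded immediately after dissolution and again after 18 h to follow chlorido-to-aqua exchange.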
# [2] = tested on: CH1 cells (ovarian carcinoma); assay: MTT cytotoxicity assay, CH1; type: cell-based, human; conditions: for capacity of inhibiting tumor cell proliferation in vitro: CH1 ovarian cancer cells; for pIC50: Homo sapiens, CH1, 96 h, read-out: IC50 CH1
# Outline: (§1)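 Adherent monolayers grown in supplemented MEM with 10% heat-inactivated FBS at 37 °C, 5% CO2. Cells were trypsinised and seeded at 4 × 10^3 (A549), 1.5 × 10^3 (CH1) or 2.5 × 10^3 (SW480) per well, then left 24 h. Compound dilutions in complete medium were applied for 96 h. MTT was added for 4 h and formazan dissolved in DMSO; OD read at 550/690 nm versus untreated controls. IC50 was interpolated from the curves; ≥3 independent experiments, triplicates.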
# [3] = tested on: rat skeletal myoblasts; conditions: in vitro, preliminary; cited from earlier work
# [4] = Aqueous stability; type: physicochemical; conditions: water, 25 °C, after 18 or 24 h incubation
# [5] = tested on: topoisomerase II; conditions: electrophoretic assay with plasmid DNA; cited from earlier work
# [6] = tested on: A549 cells (nonsmall cell lung carcinoma); assay: MTT cytotoxicity assay, A549; type: cell-based; conditions: Homo sapiens, A549, 96 h, read-out: IC50 A549
# Outline: as §1
# [7] = tested on: SW480 cells (colon carcinoma); assay: MTT cytotoxicity assay, SW480; type: cell-based; conditions: Homo sapiens, SW480, 96 h, read-out: IC50 SW480
# Outline: as §1
Molecule,"Stability (amount of aqua complex in the solution), 1H NMR [1] [%]","free ligand from decomposition of the aqua species ([1]; aqueous solution, over 24 h)",capacity of inhibiting tumor cell proliferation in vitro [2],sensitivity of CH1 cells relative to SW480 cells ([2]; ratio of IC50 SW480 / CH1),cytotoxic activity in rat skeletal myoblasts [3],"Stability (amount of aqua complex in the solution), CZE-ICP-MS [4] [%]",topoisomerase II inhibition [5],pIC50 [6],pIC50 [2],pIC50 [7]
"CC1COc2c(N3CCN(C)CC3)c(F)cc3c(=O)c(C(=O)[O-])cn1c23.Cc1ccc(C(C)C)cc1.[Cl-].[Ru+2] (centres unmarked) [Compound 1, chlorido(η^6-p-cymene)(ofloxacinato-κ^2O,O)ruthenium(II)]",45,more than 40%,moderate,about 10 times,no significant activity,56,very little topoisomerase II inhibition,–,–,–
"CCn1nc(C(=O)O)c(=O)c2cc3c(cc21)OCO3 [cin-H, cinoxacin]",–,–,–,–,–,–,–,< 3.49,< 3.49,< 3.49
"CCn1cc(C(=O)O)c(=O)c2ccc(C)nc21 [nal-H, nalidixic acid]",–,–,–,–,–,–,–,< 3.49,< 3.49,< 3.49
"CC1COc2c(N3CCN(C)CC3)c(F)cc3c(=O)c(C(=O)O)cn1c23 (centres unmarked) [oflo-H, ofloxacin, reference compound]",–,–,–,–,–,–,very little topoisomerase II inhibition,< 3.49,< 3.49,< 3.49
"Chlorido(η^6-p-cymene)(cinoxacinato-κ^2O,O)ruthenium(II) [Compound 3]",90,–,inactive,–,–,87,–,–,–,–
"Chlorido(η^6-p-cymene)(nalidixicato-κ^2O,O)ruthenium(II) [Compound 2]",94,–,inactive,–,–,93,–,–,–,–
